Consider 31 compounds from ChEMBL document CHEMBL3407490, “Synthesis of functionalized 3-, 5-, 6- and 8-aminoquinolines via intermediate (3-pyrrolin-1-yl)- and (2-oxopyrrolidin-1-yl)quinolines and evaluation of their antiplasmodial and antifungal activity” (Eur J Med Chem, 2015).

≈ marks a conversion by molar mass, not a printed value. Calls of active or inactive are those of the source. No cut-off for these calls is given here.

For data set [1], the system named is Candida albicans. Briefly: Antifungal activity against Candida albicans IHEM 374 by microdilution method. Type of data set: functional. Summed up: (§1)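 Broth microdilution: log2 dilution series made from stocks in 10% DMSO, diluted 1:5 in RPMI 1640 with glutamine and without bicarbonate. Equal volume of working inoculum added: 1 × 10^3 CFU/mL at 37 °C (C. albicans, A. flavus) or 1 × 10^5 CFU/mL at 20 °C (R. bogoriensis). Absorbance read at 530 nm. MIC taken as the concentration giving 50% growth inhibition versus 1% DMSO medium control. Amphotericin B as positive control.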
Background: Dilution methods test growth across graded concentrations, often in twofold steps.

Data set [2] in a line: Antifungal activity against Rhodotorula bogoriensis MUCL 11796 by microdilution method. Type of data set: functional. Summed up:
as §1

The test system of data set [3] is Aspergillus flavus. Description: Antifungal activity against Aspergillus flavus IHEM 5785 by microdilution method. Type of data set: functional. Summed up:
as §1

Data set [4] relates to Plasmodium falciparum. Description: Antiplasmodial activity against chloroquine-sensitive asexual erythrocytic stage of Plasmodium falciparum NF54 assessed as […] lactate dehydrogenase assay. It is filed as functional, organism-based. Summed up:
(§2)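 Asexual erythrocytic P. falciparum kept in continuous culture (modified Trager–Jensen). Growth measured by parasite lactate dehydrogenase assay (modified Makler). Full dose-response: 10 twofold dilutions in complete medium from 10 μg/mL down to 0.02 μg/mL. Tested in triplicate on one occasion. Chloroquine and artesunate as references.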

Data set [5] relates to Candida albicans. Briefly: Antifungal activity against Candida albicans IHEM 374 at 600 ug/dish after 1 day by disk diffusion method. Type of data set: functional, organism-based. As to conditions: 600 ug/dis. Summed up: (§3)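 Disk diffusion: strains subcultured on Sabouraud dextrose agar; inoculum of colonies (yeast) or mycelium plus spores (A. flavus) in sterile saline adjusted to 0.5 McFarland, swabbed onto Mueller-Hinton + GMB agar ([…], 0.5 μg/mL methylene blue). DMSO-dissolved compound applied to 6 mm paper disks and freeze-dried; 600 μg/dish in triplicate. Incubated at 37 °C for 1 day (C. albicans, A. flavus) or 20 °C for 4 days (R. bogoriensis). Nystatin disks as positive control, DMSO disks as negative control.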
For orientation: A growth-free zone around the sample is the usual read-out of agar diffusion tests.

Data set [6] in a line: Antifungal activity against Rhodotorula bogoriensis MUCL 11796 at 600 ug/dish after 4 days by disk diffusion method. It is filed as functional. As to conditions: 600 ug/dis. Summed up: as §3
Data set [7] has as its system Aspergillus flavus. Description: Antifungal activity against Aspergillus flavus IHEM 5785 at 600 ug/dish after 1 day by disk diffusion method. It is filed as functional, organism-based. To be noted: 600 ug/dis. Summed up: as §3
Data set [8] has as its system CHO. Briefly: Cytotoxicity against CHO cells assessed as cell growth and survival after 48 hrs by MTT assay. To be noted: Cricetulus griseus. Type of data set: cell-based. Summed up: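 CHO mammalian cells; growth and survival read by MTT assay. Samples diluted in complete medium using the same scheme as the emetine reference (tenfold serial dilutions, 6 concentrations). Emetine was the reference drug. IC50 obtained by non-linear dose-response curve fitting.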
Background: Tetrazolium assays rely on reduction of a dye to a coloured formazan, in cell work by metabolically active cells.

Data set [9] concerns Plasmodium falciparum. Briefly: Antiplasmodial activity against chloroquine-resistant asexual erythrocytic stage of Plasmodium falciparum Dd2 assessed as […] lactate dehydrogenase assay. It is filed as functional, organism-based. Summed up: as §2
Data set [10] is described as follows: Selectivity index, ratio of IC50 for CHO cells to IC50 for chloroquine-sensitive asexual erythrocytic stage of Plasmodium falciparum NF54. To be noted: hamster; read-out: Ratio IC50. Type of data set: toxicity, cell-based. Summed up:
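Selectivity index calculated as IC50 in CHO cells (MTT) divided by IC50 against NF54 (pLDH).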

The test system of data set [11] is Plasmodium falciparum. Description: Resistance index, ratio of IC50 for chloroquine-resistant asexual erythrocytic stage of Plasmodium falciparum Dd2 to IC50 for chloroquine-sensitive asexual erythrocytic stage of Plasmodium falciparum NF54. It is filed as functional. Summed up: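 Resistance index calculated as IC50 against Dd2 divided by IC50 against NF54, both from the pLDH assay.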

As for `C[C@@H]1[C@H](O)[C@@H](C)/C=C/C=C/C=C/C=C/C=C/C=C/C=C/[C@H](O[C@@H]2O[C@H](C)[C@@H](O)[C@H](N)[C@@H]2O)C[C@@H]2O[C@](O)(C[C@@H](O)C[C@@H](O)[C@H](O)CC[C@@H](O)C[C@@H](O)CC(=O)O[C@H]1C)C[C@H](O)[C@H]2C(=O)O` [AMPHOTERICIN B], the MIC (usually the lowest concentration found to suppress growth) in [1] is < 0.2 µM; in [2] it was < 0.2 µM; in [3], 30 µM (≈ 27.7 µg/mL).

For the compound `O=C1CCCN1c1cccc2ncccc12`, in data set [4], the IC50 – broadly, the concentration that gives 50% inhibition – is > 45 µM.

Consider `OCCCCNc1ccc2ncccc2c1`, for which the half-maximal inhibitory concentration (IC50) in data set [4] is > 45 µM. The outcome in data set [5], in data set [6] and in [7] was Active. The MIC in [1] was 1200 µM (≈ 260 µg/mL); in [2] it was 1200 µM (≈ 260 µg/mL); in [3], 10 µM (≈ 2.16 µg/mL).

Turning to `CC(C)(O)CCCNc1cccc2cccnc12`, the half-inhibitory concentration (IC50) in data set [4] is > 40 µM. Besides, the outcome in data set [5], in [6] and in data set [7] was Active. In addition, the MIC turned out to be 1000 µM (≈ 244 µg/mL) in data set [1], 30 µM (≈ 7.33 µg/mL) in [2] and 60 µM (≈ 14.7 µg/mL) in data set [3].

As for `O=C1CCCN1c1cccc2cccnc12`, the concentration for half-maximal inhibition (IC50) in [4] is > 45 µM.

For `CC1CCCN1c1cnc2ccccc2c1` (stereo not drawn), the IC50 in data set [4] was determined as 31.1 µM.

For the compound `O=C1CCCN1c1ccc2ncccc2c1`, in data set [4], the IC50 is > 45 µM.

For the compound `CC(O)CCCNc1cccc2ncccc12` (stereo not drawn), in data set [4], the IC50 came to 32.6 µM.

With `C1=CCN(c2cccc3cccnc23)C1`, the IC50 in [4] is > 50 µM.

Take `O=C1CCCN1c1cnc2ccccc2c1`: the 50% inhibitory concentration (IC50) in data set [4] is > 45 µM.

Consider `OCCCCNc1cnc2ccccc2c1`, for which, in data set [4], the 50% inhibitory concentration (IC50) was > 45 µM.

For the compound `Cc1nc2ccccc2cc1NCCCC(C)O` (stereo not drawn), in [4], the IC50 was > 40 µM.

As to `CC(C)(O)CCCNc1ccc2ncccc2c1`, the half-maximal inhibitory concentration (IC50) in data set [4] was > 40 µM.

With `Brc1c(Br)c(Br)n(-c2ccc3ncccc3c2Br)c1Br`, the 50% inhibitory concentration (IC50) in [4] is > 15 µM.

Regarding `OCCCCNc1cccc2cccnc12`, in [4], the half-inhibitory concentration (IC50) was > 45 µM. For the same compound, the result in [5], in data set [6] and in data set [7] was Active. The results for the minimal inhibitory concentration (MIC) in data set [1], in [2] and in [3] were 1200 µM (≈ 260 µg/mL), 40 µM (≈ 8.65 µg/mL) and 100 µM (≈ 21.6 µg/mL), respectively.

With `CC(O)CCCNc1ccc2ncccc2c1` (stereo not drawn), the IC50 in data set [4] is > 40 µM. Further, the outcome in [5], in [6] and in data set [7] was Active. Further, the MIC turned out to be 1100 µM (≈ 253 µg/mL) in data set [1], 1100 µM (≈ 253 µg/mL) in data set [2] and 300 µM (≈ 69.1 µg/mL) in data set [3].

Take `CC[C@H]1CN2CCc3cc(OC)c(OC)cc3[C@@H]2C[C@@H]1C[C@H]1NCCc2cc(OC)c(OC)cc21` [EMETINE]: the IC50 in data set [8] was 0.125 µM.

For `CC(C)(O)CCCNc1cccc2ncccc12`, the 50% inhibitory concentration (IC50) in data set [4] amounted to 28.2 µM. For the same compound, the result in [5], in [6] and in data set [7] was Active. Besides, the MIC in data set [1] turned out to be 2000 µM (≈ 489 µg/mL); in data set [2] it was 20 µM (≈ 4.89 µg/mL); in data set [3], 300 µM (≈ 73.3 µg/mL).

Turning to `C1=CCN(c2cnc3ccccc3c2)C1`, the half-inhibitory concentration (IC50) in data set [4] is > 50 µM.

Turning to `c1cc(N2CCCC2)c2cccnc2c1`, the half-inhibitory concentration (IC50) in data set [4] was > 50 µM.

Take `C1=CCN(c2ccc3ncccc3c2)C1`: in data set [4], the IC50 was > 50 µM.

For `Cc1nc2ccccc2cc1N1CCCC1C` (stereo not drawn), the half-inhibitory concentration (IC50) in data set [4] came out at 13.3 µM; in data set [9], 38 µM; in data set [8], 294 µM. For the same compound, the selectivity ratio in data set [10] was found to be 22. Also, the “Ratio IC50” value in data set [11] was determined as 2.9.

Take `CC1CCCN1c1ccc2ncccc2c1` (stereo not drawn): the IC50 in [4] is 41.9 µM.

As for `C[C@H]1[C@H](OC(=O)CCC(=O)O)O[C@@H]2O[C@@]3(C)CC[C@H]4[C@H](C)CC[C@@H]1[C@@]24OO3` [ARTESUNATE], the IC50 in data set [9] was determined as 0.011 µM. For the same compound, in [11], the “Ratio IC50” value was determined as 2.2.

`c1cnc2ccc(N3CCCC3)cc2c1`: the IC50 in data set [4] was > 50 µM.

As for `CC1CCCN1c1cccc2ncccc12` (stereo not drawn), the IC50 in [4] was > 45 µM.

With `CC(O)CCCNc1cnc2ccccc2c1` (stereo not drawn), the IC50 in data set [4] was > 40 µM. Moreover, the result in data set [5], in data set [6] and in data set [7] was Active. For the same compound, the minimum inhibitory concentration (MIC) in [1] turned out to be 1100 µM (≈ 253 µg/mL); in [2] it was 300 µM (≈ 69.1 µg/mL); in data set [3], 100 µM (≈ 23 µg/mL).

For `Cc1nc2ccccc2cc1NCCCC(C)(C)O`, in data set [4], the IC50 was > 35 µM.

Consider `c1ccc2ncc(N3CCCC3)cc2c1`, for which, in data set [4], the IC50 is > 50 µM.

In the case of `OCCCCNc1cccc2ncccc12`, the results for the IC50 in data set [4], in [9] and in data set [8] were 19.9 µM, 49 µM and > 100 µM, respectively. Further, in data set [10], the selectivity ratio came to 23. The “Ratio IC50” value in [11] stood at 2.5.

As to `C1=CCN(c2cccc3ncccc23)C1`, the IC50 in [4] was > 50 µM.
